Screening results: PubChem, several laboratories
A selection: hits, their analogues and other compounds. The true share with any hit is near 1.9%.
Rin1-Abl PPI inh = blocks binding of human Rin1 to Abl; P00519+Q13671; TR-FRET Rin1/Abl binding, biochemical; inhibition, % at 7.35 µM; 360,000 tested, 0.4% active; AID 588664; in the data active = inhibition above about 5%, passing the limit was not always enough
Target sequence (P00519 whole entry, looked up): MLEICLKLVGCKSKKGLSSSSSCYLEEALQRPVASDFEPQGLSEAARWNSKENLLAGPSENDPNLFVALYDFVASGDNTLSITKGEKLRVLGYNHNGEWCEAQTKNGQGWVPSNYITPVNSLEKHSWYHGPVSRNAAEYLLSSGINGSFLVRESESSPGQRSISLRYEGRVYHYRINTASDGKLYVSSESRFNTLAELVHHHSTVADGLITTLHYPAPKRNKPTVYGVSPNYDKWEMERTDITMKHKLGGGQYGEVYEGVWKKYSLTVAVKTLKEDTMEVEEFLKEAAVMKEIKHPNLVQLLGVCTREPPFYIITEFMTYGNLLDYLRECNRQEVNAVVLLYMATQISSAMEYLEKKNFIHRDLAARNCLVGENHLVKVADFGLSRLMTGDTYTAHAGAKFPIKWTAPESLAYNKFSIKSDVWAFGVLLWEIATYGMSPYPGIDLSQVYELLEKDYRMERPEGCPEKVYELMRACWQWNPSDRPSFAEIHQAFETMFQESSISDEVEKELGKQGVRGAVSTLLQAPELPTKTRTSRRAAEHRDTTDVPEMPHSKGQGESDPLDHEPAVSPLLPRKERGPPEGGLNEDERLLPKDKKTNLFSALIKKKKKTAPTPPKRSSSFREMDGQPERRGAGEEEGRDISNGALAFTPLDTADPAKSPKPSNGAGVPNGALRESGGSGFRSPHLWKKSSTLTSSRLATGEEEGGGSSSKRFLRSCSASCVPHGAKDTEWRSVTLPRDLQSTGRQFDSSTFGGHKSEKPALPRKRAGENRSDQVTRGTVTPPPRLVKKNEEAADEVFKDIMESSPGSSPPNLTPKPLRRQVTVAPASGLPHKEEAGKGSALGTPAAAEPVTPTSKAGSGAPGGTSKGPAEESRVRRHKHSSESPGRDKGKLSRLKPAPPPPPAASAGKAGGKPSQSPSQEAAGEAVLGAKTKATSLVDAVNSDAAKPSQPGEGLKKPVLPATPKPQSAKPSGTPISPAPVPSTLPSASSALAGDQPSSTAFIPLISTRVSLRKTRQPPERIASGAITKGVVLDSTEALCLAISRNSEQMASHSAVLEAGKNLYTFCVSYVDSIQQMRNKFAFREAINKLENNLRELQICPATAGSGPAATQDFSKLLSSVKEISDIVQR
Target sequence (Q13671 whole entry, looked up): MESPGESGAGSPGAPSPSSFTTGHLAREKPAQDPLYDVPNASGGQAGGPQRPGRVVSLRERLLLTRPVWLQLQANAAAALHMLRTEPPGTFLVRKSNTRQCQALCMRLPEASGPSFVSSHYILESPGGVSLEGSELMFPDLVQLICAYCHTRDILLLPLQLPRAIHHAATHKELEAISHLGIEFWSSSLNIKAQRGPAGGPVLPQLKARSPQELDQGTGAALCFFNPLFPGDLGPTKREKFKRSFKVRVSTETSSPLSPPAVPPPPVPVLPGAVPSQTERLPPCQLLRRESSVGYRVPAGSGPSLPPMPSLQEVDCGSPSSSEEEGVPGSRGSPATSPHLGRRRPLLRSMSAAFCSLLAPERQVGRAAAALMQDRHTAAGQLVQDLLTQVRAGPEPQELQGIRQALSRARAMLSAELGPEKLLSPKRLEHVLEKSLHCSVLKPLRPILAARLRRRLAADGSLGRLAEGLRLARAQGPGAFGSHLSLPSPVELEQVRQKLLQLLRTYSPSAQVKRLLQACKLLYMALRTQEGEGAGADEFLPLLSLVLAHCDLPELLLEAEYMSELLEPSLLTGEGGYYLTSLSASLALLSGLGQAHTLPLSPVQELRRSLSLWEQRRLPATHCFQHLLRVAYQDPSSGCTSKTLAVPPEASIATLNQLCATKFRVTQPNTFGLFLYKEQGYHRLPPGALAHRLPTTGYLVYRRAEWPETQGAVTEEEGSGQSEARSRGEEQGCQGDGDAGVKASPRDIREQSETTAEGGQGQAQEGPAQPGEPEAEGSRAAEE
SR-BI DiI-HDL act = enhances SR-BI lipid uptake from DiI-HDL. CHO ldlA[mSR-BI] cells, DiI-HDL uptake fluorescence, 3 h; 100 = double the neutral-control signal. activation, % at 12.5 µM. 320,000 tested, 0.096% active;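 active = mean replicate activation of at least 60% and every replicate at or above 60%; inconclusive = mean or all-replicate condition met, but not both; inactive = mean below 60% and not all replicates reaching 60%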
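Assay system: CHO ldlA[mSR-BI] cells, LDL receptor-null, SR-BI overexpressing; medium: Ham's F12 with 0.5% BSA, HEPES 25 mM, pH 7.4; also added: DiI-HDL 10 µg/mL; timing: 3 h uptake period with compound, 37 °C; signal: DiI fluorescence, bottom read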
SR-BI DiI inh = blocks mouse SR-BI lipid uptake from DiI-HDL | ldlA[mSR-BI] CHO cells, DiI-HDL uptake fluorescence, 3 h | inhibition, % at 12.5 µM | 320,000 tested, 0.96% active;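 active = mean replicate inhibition of at least 70% and a set share of replicates each scoring 70 or more; inconclusive = meets just one of the two criteria; inactive = fails both criteria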
GRK2 aptamer HTS = blocks RNA aptamer binding to human GRK2 | 330,000 tested, 0.59% active | inhibition of aptamer binding, % at 10 µM | AID 488847 | bead flow cytometry, FAM-aptamer displacement from GRK2 | P25098;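 active = inhibition of aptamer binding above 40%, roughly 3 SD of noise, on plates passing a quality check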;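 also: median bead fluorescence of bound FAM aptamer so fluorescent compounds give negative values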
GRK2 CP1 = confirmation of human GRK2 inhibitors displacing RNA aptamer; shares compounds with GRK2 aptamer HTS; bead-bound GRK2, FAM-aptamer displacement, flow cytometry; aptamer displacement, % at 10 µM; 2,000 tested, 4% active; AID 504451;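 active = aptamer displacement above 40%, near three times the noise of non-fluorescent compounds, on plates passing quality checks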;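 also: negative values mostly reflect intrinsic compound fluorescence rather than true enhancement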
Aptamer quench 1 = quenches fluorescent RNA aptamer, GRK2 hit artifact | shares compounds with GRK2 aptamer HTS | Fluorescent RNA aptamer beads, quenching, flow cytometry; active compounds read high | fluorescence change (kMESF span), kMESF (concentration not given with the values) | 110 tested, under 10 active | AID 504521;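 active = compounds whose bead fluorescence drops by more than 37 kMESF across the dose range, marking them as dye quenchers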
Aptamer quench SP = aptamer fluorescence quenching in GRK2 counter-screen; fluorescence response (% of DMSO), % at 10 µM; AID 504580; shares compounds with GRK2 aptamer HTS; Carboxyfluorescein RNA aptamer on beads, flow cytometry quenching; active compounds read low; 2,000 tested, under 10 active;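 active = compounds that quench the bead-bound fluorescent RNA probe, cutting fluorescence to under half of the solvent control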;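 also: counterscreen run without GRK2 so only probe quenching by compound is measured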
GRK2 CP2 = confirmation of human GRK2 inhibitors binding RNA aptamer site; shares compounds with GRK2 aptamer HTS; bead-bound GRK2, FAM-aptamer displacement, flow cytometry; inhibition of aptamer binding, % at 10 µM; 360 tested, under 10 active; AID 504782;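 active = inhibition of aptamer binding above 40%, about triple the noise seen with nonglowing compounds, on plates passing quality control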;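 also: negative values mostly come from compounds that fluoresce themselves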
FAM quench CP2 = quenches fluorescent RNA aptamer, GRK2 hit artifact; 360 tested, under 10 active; fluorescence response vs DMSO, % at 10 µM; shares compounds with GRK2 aptamer HTS; AID 588494; carboxyfluorescein RNA aptamer beads, flow cytometry quenching; active compounds read low;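 active = response vs DMSO under 50%, meaning signal dropped by over half, treated as fluorescence quencher; inconclusive = no clear call, values can overlap the other calls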;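 also: labelled aptamer on streptavidin beads without GRK2 as a quench counter-screen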
FAM quench DR = aptamer fluorescence quenching in GRK2 powder counter-screen; Bead-bound FAM RNA aptamer fluorescence quenching, flow cytometry; active compounds read low; AID 588496; shares compounds with GRK2 aptamer HTS; fluorescence ratio to DMSO, % at 11.1 µM; 35 tested, under 10 active;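 active = compounds that dim the fluorescent label, raw bead signal shifting by over 33 units between lowest and highest dose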
DiI quencher = DiI fluorescence quenching in cell-free counter-screen; shares compounds with SR-BI DiI inh; cell-free DiI-HDL fluorescence quenching, 30 min; AC50, µM (titrated, usually from 35 µM); 470 tested, 20% active;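 active = quenching, a falling signal, with AC50 below a set limit tied to the top valid dose, actives reach about 32 µM in these data; inconclusive = no clear call, values can overlap the other calls; inactive = rising signal, and the rest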
Rin1 Abl conf = confirmation of inhibitors of human Rin1-Abl interaction. shares compounds with Rin1-Abl PPI inh. AID 602124. TR-FRET Rin1-Abl binding, purified proteins. 1,300 tested, 49% active. inhibition, % at 7.35 µM
GFP quencher = counter-screen for Rin1-Abl inhibitors: GFP fluorescence quenchers; shares compounds with Rin1-Abl PPI inh; inhibitors/quenchers counterscreen; inhibition, % at 6.75 µM; 1,300 tested, 8.5% active; AID 602125;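 also: ABL1-eGFP fusion protein alone without its partner RIN1-SBP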
A number is an active result; – = inactive; ? = inconclusive; · = not tested or not shown. Rule as the data show it, unless noted: active = inhibition above about 6.5%; inactive = the rest.

SMILES | Rin1-Abl PPI inh | SR-BI DiI-HDL act | SR-BI DiI inh | GRK2 aptamer HTS | others
COc1ccc(C(=O)N/N=C/c2ccccc2OC(=O)c2ccccc2)cc1 | – | – | – | –
CC(C(=O)OCC(=O)Nc1ccccc1OC(F)F)N1C(=O)C2CC=CCC2C1=O (stereo not drawn) | – | · | · | ·
CC/C(=N\NC(=O)c1cc(C2CC2)[nH]n1)c1ccccc1 | – | – | – | –
Cc1ccc(NC(=O)CN2C(=O)N/C(=C/c3cccn3-c3ccc(C(=O)O)cc3)C2=O)cc1 | 9.7 | – | – | 96 | GRK2 CP1=86;Aptamer quench 1=–;Aptamer quench SP=–;Rin1 Abl conf=9.0;GFP quencher=9.9
O=C(N/N=C/c1cccnc1)c1cc(O)c(O)c(O)c1 | 62 | – | – | 44 | GRK2 CP1=–;Aptamer quench SP=–;Rin1 Abl conf=74;GFP quencher=21
CCc1nnc(NC(=O)C2CCCN(c3nc4ccccc4s3)C2)s1 (stereo not drawn) | – | – | – | –
O=C(CN1C(=O)COc2ccc(S(=O)(=O)N3CCOCC3)cc21)Nc1cccc(Cl)c1 | – | – | – | 66 | GRK2 CP1=–;Aptamer quench SP=–
O=C(Nc1cccc(C(F)(F)F)c1)c1cccnc1NCCO | 6.9 | – | – | – | Rin1 Abl conf=–;GFP quencher=–
COc1cc2c(cc1OC)-c1cc(OCc3ccccc3Cl)nc(=O)n1CC2 | – | – | 78 | – | DiI quencher=–
COc1ccccc1CNC(=O)CN1C(=O)NC2(CCOc3ccccc32)C1=O (stereo not drawn) | – | – | – | –
O=C(Nc1ccc(F)cc1)Nc1cc(OCC(F)(F)F)cc(OCC(F)(F)F)c1 | – | – | ? | –
O=C(CSc1cn(CCNC(=O)c2cccs2)c2ccccc12)NCC1CCCO1 (stereo not drawn) | – | – | – | – | GRK2 CP2=–;FAM quench CP2=–;DiI quencher=–
C=CCOc1cccc(NC(=O)c2ccccc2SC)c1 | – | – | – | 92 | GRK2 CP1=–;Aptamer quench SP=–
COc1ccc(OC)c(CCNC(=O)c2ccc3c(c2)N(Cc2ccccc2)CCS3)c1 | – | – | 76 | – | DiI quencher=–
Cc1cccc(-n2c(N)c(-c3nc4ccccc4n3C)c3nc4ccccc4nc32)c1 | 12 | – | 73 | 97 | GRK2 CP2=–;FAM quench CP2=–;Rin1 Abl conf=–;GFP quencher=–
COc1cccc(CNC(=O)COC(=O)CCS(=O)(=O)c2ccc(C)cc2)c1 | – | – | – | ·
COc1ccc(NCc2ccc([N+](=O)[O-])s2)c(OC)c1 | – | – | – | –
CC1(C(=O)Nc2cnc3ccccc3c2)CCN1C(=O)c1ccccc1CCc1ccccc1 (stereo not drawn) | – | · | · | ·
O=C(NCc1cccnc1)C1CCCN(Cc2cnn(-c3ccccc3)c2-n2cccc2)C1 (stereo not drawn) | – | – | – | – | GRK2 CP1=–;Aptamer quench SP=–
Cc1c(C(=O)NCc2ccc3c(c2)OCCO3)sc(=O)n1Cc1ccc(S(=O)(=O)N(C)C)cc1 | – | · | · | ·
CCC1Sc2ccccc2N(CC(=O)NCCC(C)C)C1=O (stereo not drawn) | – | – | – | – | GRK2 CP1=–;Aptamer quench SP=–
CC12CCC(=O)C=C1C(F)CC1C2C(O)CC2(C)C1CCC2(O)C(=O)CO (stereo not drawn) | – | – | – | ·
CCN(c1ccccc1)S(=O)(=O)c1cc(NC(=O)CN2CCN(C)CC2)ccc1Cl | – | – | – | –
Cc1ccc(C(=O)N2CCCC(CCC(=O)N3CCN(c4ccccn4)CC3)C2)cc1C (stereo not drawn) | 9.4 | – | – | – | Rin1 Abl conf=–;GFP quencher=–
CCOC(=O)c1cc(CC)sc1NC(=O)c1cc(OCC)c(OCC)c(OCC)c1 | – | – | – | –
SMILES | Rin1-Abl PPI inh | SR-BI DiI-HDL act | SR-BI DiI inh | GRK2 aptamer HTS | others
O=C(O)C1CC=CCC1C(=O)Nc1ccc2c(c1)OCCO2 (stereo not drawn) | – | – | – | – | GRK2 CP2=–;FAM quench CP2=–
CC(C)(C)NS(=O)(=O)c1ccc(NC(=O)C2CCCCC2)cc1 | – | – | – | –
CCCCn1cnc2c(sc3nc4c(cc32)CSC(C)(C)C4)c1=O | – | – | – | –
CCOc1ccccc1N(C)C(=O)CCS(=O)(=O)c1ccc2c(c1)NC(=O)C(C)S2 (stereo not drawn) | – | – | – | – | GRK2 CP2=–;FAM quench CP2=–
Cc1nn(Cc2ccccc2)c(C)c1NC(=O)c1cc2nc(-c3ccco3)cc(C(F)(F)F)n2n1 | – | – | 83 | – | DiI quencher=–
COc1ccc2c(c1)Cc1sc(NC(=O)c3ccccc3)nc1-2 | – | – | – | –
Cc1cc(-c2n[nH]c(=S)n2/N=C/c2ccc(C)o2)n[nH]1 | – | – | – | –
CCOc1ccc(C(=O)Nc2nncs2)cc1OCC | – | – | – | –
COc1cccc(N2CC(C(=O)Nc3ccc(C(=O)OC(C)C)cc3)CC2=O)c1 (stereo not drawn) | 17 | – | – | 73 | GRK2 CP1=–;Aptamer quench SP=–;Rin1 Abl conf=14;GFP quencher=–
CCOC(=O)c1ccc(NC(=O)c2nc[nH]c2C(=O)N[C@@H](C)CO)cc1 | – | · | · | ·
COC(=O)c1ccc2c(c1)C(C)(C)C(/C=C/c1ccc(O)cc1)=[N+]2C | – | – | ? | –
COc1ccc(NS(=O)(=O)c2cc(C(=O)N(C)CCc3ccccn3)ccc2Cl)cc1 | – | – | – | ·
COc1ccc(CCNC(=O)CCC(=O)N2CC(C)Oc3ccc(Cl)cc32)cc1OC (stereo not drawn) | – | – | ? | – | DiI quencher=–
COc1ccc(-c2nnn(CC(=O)N(C3CCCCC3)C(C)C(=O)NC3CCCC3)n2)cc1OC (stereo not drawn) | – | – | 86 | – | DiI quencher=–
N#Cc1ccc(CN2CCN(C(=O)CNS(=O)(=O)c3ccc4c(c3)OCCCO4)CC2)cc1 | – | – | – | –
